RGS4 inh = human RGS4 inhibition | HEK293 M3R/RGS4 inducible, Fluo-4 calcium flux; stronger effect = higher value; triggered by carbachol at its EC20 | B-score at 10 µM | 310,000 compounds, 0.45% hits;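 active = B-score, a plate-corrected calcium signal, over three deviations above library mean, with baseline fluorescence within five deviations of library mean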;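 also: RGS4 expression induced by doxycycline in cells with stable M3 receptor; B-score is computed from the integrated fluorescence ratio over baseline after carbachol; higher B-score means a larger calcium signal and so more RGS4 inhibition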
Target sequence (P49798 whole entry, looked up): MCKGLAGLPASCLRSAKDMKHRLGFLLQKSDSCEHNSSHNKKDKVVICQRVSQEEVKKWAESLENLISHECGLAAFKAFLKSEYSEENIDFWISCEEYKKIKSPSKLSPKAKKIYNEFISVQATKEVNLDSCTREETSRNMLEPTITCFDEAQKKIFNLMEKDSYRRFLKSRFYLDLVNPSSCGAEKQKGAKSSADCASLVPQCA
MrgX1 ag = human MrgX1 receptor agonism, primary screen. Q96LB2. MrgX1-HEK293 cells, Fluo-4 calcium fluorescence, agonist mode; stronger effect = higher value. B-score at 10 µM. 310,000 compounds, 0.44% hits. AID 588627;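 active = calcium response B-score plate-corrected fluorescence ratio at least 3 library SD, with starting fluorescence B-score inside 5 SD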
Target sequence (Q96LB2 whole entry, looked up): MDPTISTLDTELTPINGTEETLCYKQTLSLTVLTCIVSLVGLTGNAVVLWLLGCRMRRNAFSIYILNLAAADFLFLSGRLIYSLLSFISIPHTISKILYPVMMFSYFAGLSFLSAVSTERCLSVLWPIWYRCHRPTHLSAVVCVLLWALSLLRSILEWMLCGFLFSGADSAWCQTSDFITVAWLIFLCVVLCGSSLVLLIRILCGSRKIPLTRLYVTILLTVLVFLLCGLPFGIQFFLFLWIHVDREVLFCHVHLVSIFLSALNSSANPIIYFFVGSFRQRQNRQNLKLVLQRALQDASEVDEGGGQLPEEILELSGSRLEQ
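Material: HEK293 cells stably expressing human MrgX1 receptor | Quantity: 15,000 cells per well | Times: Cells plated overnight, dye loaded 0.5 h 37 °C, 0.5 h room temperature | Measured by: Kinetic Fluo-4 NW fluorescence of intracellular calcium | Control set: Positive and negative controls per plate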
RGS4 act = potentiators or activators of RGS4 | HEK293 M3R/inducible RGS4, carbachol calcium flux Fluo4; stronger effect = lower value | B-score at 10 µM | 310,000 compounds, 0.92% hits | AID 463111;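 active = B-score of the integrated calcium signal more than 4 SD below the library mean, with starting fluorescence not abnormally high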;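 also: negative B-score means reduced calcium response which marks RGS4 activation or potentiation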
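Detection: kinetic calcium fluorescence imaging with Fluo4-AM dye, 2 µM / Material: HEK293 cells with stable M3R and inducible RGS4 / Schedule: recording 10 s baseline at 1 Hz, 100 s post-agonist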
MrgX1 allo act = allosterically activates human MrgX1 receptor signaling | Q96LB2 | MrgX1-HEK293, Fluo-4 calcium flux, FDSS; stronger effect = higher value | 310,000 compounds, 0.63% hits | B-score at 10 µM | AID 588675;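 active = plate-corrected calcium response at least 3 library SD above typical, normal starting fluorescence, not activating the receptor alone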;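 also: compound read alongside a low EC10 to EC30 dose of BAM8-22 agonist; peak minus trough fluorescence over baseline measured at the second addition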
MrgX1 antagonist = antagonists of human MrgX1 receptor | AID 588676 | MRGX1-HEK293 calcium flux, Fluo-4, BAM8-22 antagonism; stronger effect = lower value | 310,000 compounds, 1.3% hits | Q96LB2 | B-score at 10 µM;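 active = calcium-response B-score plate-corrected more than 3 library SD below zero, starting fluorescence within 5 deviations, no agonist response on first addition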;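 also: peak minus trough fluorescence over baseline after final BAM8-22 challenge near maximal dose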
Of the large screens only hits and unclear results are named; the others gave an inactive call. Hits are enriched below; roughly 3.5% of the tested compounds scored in any of these assays.

COc1ccc(OC)c(NC(=O)CSc2nc(=O)n(CCN3CCOCC3)c3c2CCCC3)c1	none
Cc1nc2ccc(NC(=O)c3cncc(Br)c3)cc2s1	none
CCOC(=O)NC(=O)/C(C#N)=C/c1ccc(N(C)C)cc1	MrgX1 ag 54
Nn1c(SCc2cc([N+](=O)[O-])cc3c2OCOC3)nnc1-c1cccnc1	none
COc1ccccc1-n1cc(CN2CCN(CC(C)C)C(CCO)C2)cn1 (stereo unspecified)	MrgX1 antagonist -5.8
O=c1sc(Nc2ccccc2)nc2ccccc12	none
O=C(NCCc1ccc(F)cc1)C(=O)NCC1CCCN1S(=O)(=O)c1cccs1 (stereo unspecified)	RGS4 act -7.18
Cc1occc1-c1nnc(SCC(=O)N2CCOCC2)n1CCc1ccccc1	RGS4 act -7.3
COc1ccc(C(CCN2CCCCC2)c2c(OC)cc(OC)c3c(-c4ccccc4)cc(=O)oc23)cc1 (stereo unspecified)	MrgX1 allo act 14.2
CN(C)c1ccc(/C=N/N(CCC#N)C2=NS(=O)(=O)c3ccccc32)cc1	none
CCN(CC)CCNC(=O)C1c2ccccc2Oc2ccccc21	RGS4 act -7.2
COc1ccccc1C1=NOC(C(=O)N2CCN(C(=O)c3ccco3)CC2)C1 (stereo unspecified)	none
COc1ccc(OC)c(Cc2nnc(CCC(=O)NCc3ccsc3)o2)c1	none
COn1c(SC(C)C)nc2ccccc2c1=O	MrgX1 allo act 9.2
CC(OC(=O)/C=C/c1ccc(Br)cc1)C(=O)N1CCOCC1 (stereo unspecified)	MrgX1 antagonist -8
CN(C)CCOC1c2ccccc2C=Cc2ccccc21	RGS4 act -7.1
COc1cc(C(=O)OCn2nnc3ccccc3c2=O)cc(OC)c1OC	none
COc1cccc(C2=NOC(C(=O)NCCCn3ccnc3)C2)c1 (stereo unspecified)	MrgX1 antagonist -6.5
COc1cc(/C=N/Nc2ccc(C(F)(F)F)cn2)ccc1O	MrgX1 allo act 7.51
COc1cc(N=c2ssnc2Cl)cc(OC)c1OC	MrgX1 ag 32.5
CC(=O)Nc1ccc(Br)c2ccccc12	none
COC(=O)c1cccc(S(=O)(=O)N2CCOCC2)c1	none
CC(C)(CNC(=O)c1ccc(-c2cccc(C(F)(F)F)c2)o1)N1CCOCC1	none
CN1/C(=C\C=Nc2ccc3ccccc3c2)C(C)(C)c2ccccc21	MrgX1 ag 83 (no result: RGS4 inh, RGS4 act)
Cc1c(Br)c([N+](=O)[O-])nn1CC(=O)NCCc1c[nH]c2ccccc12	MrgX1 antagonist -5
COc1ccc2nc(NC(=O)c3ccccc3O)sc2c1	none
CCCCC(=O)NNC(=S)NC(=O)c1ccc([N+](=O)[O-])cc1	none
Cc1ccc(CNC(=O)c2ccc(Cn3nc(C)c(Cl)c3C)o2)cc1	none
COc1ccc(/C=N/NC(=O)C(=O)N2CCN(c3ccccc3OC)CC2)cc1	MrgX1 antagonist -4.8
CC(C)[C@@H]1CC[C@@H](C)C[C@H]1OC(=O)C[n+]1cc(-c2ccc(Cl)cc2)n2c1CCCCC2	MrgX1 antagonist -7.4
Cc1cc(-c2nn(C)c(=O)c3ccccc23)ccc1CNC(=O)NC1CCCCC1	none
CC[C@@]1(c2ccccc2)C(=O)N(C(=O)OC)N1C(=O)OC	MrgX1 antagonist -8.6
Cc1cc(NC(=O)c2c([N+](=O)[O-])c(C)nn2C)no1	MrgX1 antagonist -5.01
Cc1c(C(=O)Nc2ccc(Cl)cc2)c2ccccn2c1C(=O)c1ccc(F)cc1	RGS4 act -9.1
CCOC(=O)c1ccccc1OCc1cc(/C=N/NC(=O)c2cccnc2)ccc1OC	RGS4 act -7.9
COc1ccc(O[C@H]2C=C[C@@H](c3ccccc3)O[C@@H]2CO/N=C(\C)CCC(=O)OC[C@H]2O[C@H](c3ccccc3)C=C[C@@H]2Oc2ccc(OC)cc2)cc1	MrgX1 antagonist -7.2
Cc1cc(NC(=O)C(C)Oc2ccc(Cl)cc2Cl)no1 (stereo unspecified)	none
COc1ccc(-n2c(COc3ccc(Cl)cc3)nnc2SCc2ccc(C#N)cc2)cc1	none
COCCCNCCOc1ccc(C)cc1[N+](=O)[O-]	MrgX1 antagonist -4.89
Fc1cccc(Cc2noc(CN3CCCN(C4Cc5ccccc5C4)CC3)n2)c1	RGS4 act -7.5
CCCCn1c(NC(=O)c2ccccc2Cl)c(C#N)c2nc3ccccc3nc21	MrgX1 ag 26
Cc1cccc(NC(=O)c2ccc3nccnc3c2)c1C	none
CC(C)c1ccc(OCCCCN2CCCCC2)cc1	none
CCOC(=O)c1c(NC(=O)CSc2nnc(-c3cccc(C)c3)n2CC)sc(C(C)=O)c1C	RGS4 act -7
CCN(CC)c1ccc(/C=C(\C#N)C(=O)c2ccc(Br)cc2)cc1	MrgX1 ag 30
Oc1c(Br)cc(Br)cc1C=NCc1ccccc1	none
Cc1ccc(/C=C2/C(=O)ON=C2c2ccccc2)o1	MrgX1 ag 42.6
CCOC(=O)c1cnc2c(C)c(Cl)ccc2c1NCCCN1CCOCC1	MrgX1 allo act 9.1
O=C(CC1C(=O)NCCN1Cc1ccc(F)cc1)NCCN1CCCc2ccccc21 (stereo unspecified)	none
O=C1S/C(=C/c2ccc(N3CCOCC3)o2)C(=O)N1Cc1ccc(F)cc1	MrgX1 ag 46
O=C(O)Cc1ccc(NC(=O)C2CC=CCC2C(=O)O)cc1 (stereo unspecified)	MrgX1 antagonist -8.3
CCOc1ccc(S(=O)(=O)NC(=O)c2ccccc2)cc1	none
CN(C)C1(CNC(=O)C2CCN(S(=O)(=O)c3cccc(C(F)(F)F)c3)CC2)CCCCC1	none
O=C(CCC(=O)N1CCN(c2cccc(Cl)c2)CC1)c1cccs1	none
CCCc1cc(C(=O)N/N=C/c2cccn2C)cs1	none
CCCCCOc1ccc(NC(=O)C(=O)NCC2CCCN2CC)cc1 (stereo unspecified)	MrgX1 antagonist -7
COc1ccc(-c2cc(C(=O)N(C)CCc3ccc(OC)c(OC)c3)c3ccccc3n2)cc1	none
CC1(OC(=O)c2ccco2)C(=O)C=C2C=C(C3CC3)OC=C2C1=O (stereo unspecified)	MrgX1 antagonist -5
CCC1(O)CC(C(=O)OC)=NN1C(=O)c1ccccc1 (stereo unspecified)	none
Nc1cc(=O)[nH]n1C1CCCCC1	none
Cc1cc(C)c(S(=O)(=O)/N=C2/C=C(Sc3ncn[nH]3)C(=O)c3ccccc32)cc1C	MrgX1 allo act 6.8 (no result: RGS4 inh, RGS4 act)
CN1CCC=C(C(=O)N2c3ccccc3Sc3ccc(Cl)cc32)C1	RGS4 act -10
CC(C)Cc1ccc(C(C)C(N)=Nc2ccc(O)cc2)cc1 (stereo unspecified)	MrgX1 allo act 10
Cc1cccc(C)c1OCCNC(=O)C(=O)NCc1ccco1	none
COc1ccccc1N(CC(=O)NCC1CCCO1)C(=O)CNS(=O)(=O)c1ccccc1 (stereo unspecified)	none
CC(=O)Oc1ccc(/C=C(\NC(=O)c2ccco2)C(=O)NCc2ccco2)cc1	none

Compound activity (PubChem)
